Test results from PMC12560046 (RSC Chemical Biology, 2025).

Tests used:
hepatitis B virus (HBV) [1] = assay: Inhibition of HBsAg secretion in HBV-replicating HepAD38 cells; format: cell-based; settings: for Inhibition of HBsAg secretion (in words): 5 μM, relative to vehicle 0.5% DMSO
Procedure, shortened: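 HepAD38 cells carry an integrated HBV genome under a tetracycline-regulated promoter, […]. Cells were treated with test compound. HBsAg secreted into the culture supernatant was quantified by ELISA. Selectivity index was taken as CC50/IC50.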

hepatitis B virus (HBV) [2] = assay: Reduction of intracellular HBV rcDNA in HepAD38 cells; format: cell-based; settings: qPCR, relative to 0.5% DMSO vehicle
[3] = Cytotoxicity in HepAD38 cells; format: cell-based; settings: human, Cytotoxicity CC50, HepAD38 cells, MTS assay, 0 to 100 μM
HepAD38 cells = assay: Cytotoxicity in HepAD38 cells; format: cell-based; settings: read-out: Cytotoxicity CC50, MTS assay, 0 to 100 μM
hepatitis B virus (HBV) [4] = settings: HepAD38 cells, 1–10 μM; cited from earlier work

Row | Structure (SMILES) | Inhibition of HBsAg secretion (in words) (hepatitis B virus (HBV) [1]; HepAD38 cells) | rcDNA inhibition [%]: compound (5 μM) (hepatitis B virus (HBV) [2]) | CC50 at 14 days [3] | Selectivity index: CC50/IC50 (hepatitis B virus (HBV) [1]; HepAD38 cells, CC50 (MTS) / HBsAg IC50) | IC50 (hepatitis B virus (HBV) [1]; Hepatitis B virus, HePAD38, read-out: HBsAg IC50) | CC50 (HepAD38 cells) | Effect on cccDNA levels (in words) (hepatitis B virus (HBV) [4])
1 | CCOC(=O)C1=C[C@]2(CC)CCCN3CCc4c(n1c1ccccc41)[C@@H]32 [compound 8, vinpocetine] | negligible inhibitory effects | minimal or no effect | > 100 µM |  |  |  | 
2 | CC[C@]12C=CCN3CC[C@]4(C(=C(C(=O)OC)C1)Nc1ccccc14)[C@@H]32 [compound 6, tabersonine] | only modest inhibitory activity | minimal or no effect |  | 2.86 | 14.6 ± 4.1 µM | 41.8 ± 3.1 µM | 
3 | C[C@@]1(CO)[C@H](O)CC[C@@]2(C)[C@H]1CC[C@H]1C[C@@H]3C[C@@]12CC[C@]3(O)CO [aphidicolin] |  |  |  |  |  |  | effectively reduces cccDNA levels in a dose-dependent manner
